# Laboratory results taken from ChEMBL document CHEMBL4229321, “Monoterpenoid Indole Alkaloids from Kopsia officinalis and the Immunosuppressive Activity of Rhazinilam” (J Nat Prod, 2017).
# pIC50: −log10 of the molar value. Calls of active or inactive are those of the source. No cut-off for these calls is given here.
# Key:
# T-cell line [1] = experiment: Effect on anti-CD3/anti-CD28 antibody-induced cell activation in human T cells assessed as effect on CD25 expression at 0.1 uM incubated for 24 hrs by flow cytometry (reference value: 69.1%); format: functional
# T-cell line [2] = experiment: Effect on anti-CD3/anti-CD28 antibody-induced cell activation in human T cells assessed as effect on CD69 expression at 0.1 uM incubated for 24 hrs by flow cytometry (reference value: 41.2%); format: functional
# T-cell line [3] = experiment: Immunosuppressive activity in human T cells assessed as reduction in anti-CD3/anti-CD28 antibody-induced cell proliferation incubated for 72 hrs by CFSE based flow cytometry; format: functional
# How it was run: (§1)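 Cells (10^6 cells/mL) labelled with 2.5 μM CFSE at 37 °C for 10 min. T cells from healthy donors (95% purity) were activated with plate-bound anti-CD3 (2 μg/mL) plus soluble anti-CD28 (1 μg/mL). Alternatively, PBMCs were mixed with equal numbers of 3000-rad-irradiated allogeneic PBMCs. Cells were cultured with or without drug for 72 h in RPMI 1640 with 10% FBS, and CFSE dilution was read by flow cytometry. Unstimulated cells served as 0% and stimulated untreated cells as 100%. IC50 was calculated from these.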
# T-cell line [4] = experiment: Induction of cell cycle arrest in anti-CD3/anti-CD28 antibody-stimulated human T cells assessed as accumulation at S phase at 0.1 uM incubated for 72 hrs by flow cytometry (reference value: 18.1%); format: functional
# PBMC = experiment: Cytotoxicity in human PBMC cells assessed as reduction in cell viability at 20 to 320 uM incubated for 72 hrs by CCK8 assay; format: cell-based
# How it was run: (§2)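 Naive human T cells or PBMCs (10^6 cells/mL) exposed to 20, 40, 80, 160 or 320 μM or vehicle for 72 h. Viability read by CCK-8 as OD450, with untreated cells set to 100%. Mean ± SEM, n = 5 per group, three independent experiments.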
# T-cell line [5] = experiment: Induction of cell cycle arrest in anti-CD3/anti-CD28 antibody-stimulated human T cells assessed as accumulation at G0/G1 phase at 5 uM incubated for 72 hrs by flow cytometry (reference value: 66.6%); format: functional
# T-cell line [6] = experiment: Effect on anti-CD3/anti-CD28 antibody-induced cell activation in human T cells assessed as effect on CD69 expression at 1 uM incubated for 24 hrs by flow cytometry (reference value: 41.2%); format: functional
# T-cell line [7] = experiment: Inhibition of IL17 production in anti-CD3/anti-CD28 antibody-stimulated human T cells at 0.2 to 5 uM incubated for 48 hrs by ELISA; format: functional, cell-based
# How it was run: (§3)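 Human T cells (10^6 cells/mL) treated with 0.2, 1 or 5 μM drug, LY-294002 (50 μM) or vehicle and activated with anti-CD3 (2 μg/mL) plus soluble anti-CD28 (1 μg/mL) for 48 h. Supernatant IL-6 and IL-17 were quantified by ELISA against recombinant cytokine standard curves. Mean ± SEM, n = 5 per group, three independent experiments.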
# T-cell line [8] = experiment: Induction of cell cycle arrest in anti-CD3/anti-CD28 antibody-stimulated human T cells assessed as accumulation at G2/M phase at 1 uM incubated for 72 hrs by flow cytometry (reference value: 15.3%); format: functional
# T-cell line [9] = experiment: Effect on anti-CD3/anti-CD28 antibody-induced cell activation in human T cells assessed as effect on CD25 expression at 5 uM incubated for 24 hrs by flow cytometry (reference value: 69.1%); format: functional
# T-cell line [10] = experiment: Induction of cell cycle arrest in anti-CD3/anti-CD28 antibody-stimulated human T cells assessed as accumulation at G2/M phase at 0.2 uM incubated for 72 hrs by flow cytometry (reference value: 15.3%); format: functional
# T-cell line [11] = experiment: Effect on anti-CD3/anti-CD28 antibody-induced cell activation in human T cells assessed as effect on CD69 expression at 0.2 to 5 uM incubated for 24 hrs by flow cytometry; format: functional, cell-based
# T-cell line [12] = experiment: Induction of cell cycle arrest in anti-CD3/anti-CD28 antibody-stimulated human T cells assessed as accumulation at S phase at 5 uM incubated for 72 hrs by flow cytometry (reference value: 18.1%); format: functional
# T-cell line [13] = experiment: Induction of cell cycle arrest in anti-CD3/anti-CD28 antibody-stimulated human T cells assessed as accumulation at G0/G1 phase at 0.2 uM incubated for 72 hrs by flow cytometry (reference value: 66.6%); format: functional
# T-cell line [14] = experiment: Inhibition of IL6 production in anti-CD3/anti-CD28 antibody-stimulated human T cells at 0.2 to 5 uM incubated for 48 hrs by ELISA; format: functional, cell-based; how it was run: as §3
# T-cell line [15] = experiment: Induction of cell cycle arrest in anti-CD3/anti-CD28 antibody-stimulated human T cells assessed as accumulation at G2/M phase at 5 uM incubated for 72 hrs by flow cytometry (reference value: 15.3%); format: functional
# T-cell line [16] = experiment: Effect on anti-CD3/anti-CD28 antibody-induced cell activation in human T cells assessed as effect on CD69 expression at 5 uM incubated for 24 hrs by flow cytometry (reference value: 41.2%); format: functional
# T-cell line [17] = experiment: Effect on anti-CD3/anti-CD28 antibody-induced cell activation in human T cells assessed as effect on CD25 expression at 1 uM incubated for 24 hrs by flow cytometry (reference value: 69.1%); format: functional
# T-cell line [18] = experiment: Effect on anti-CD3/anti-CD28 antibody-induced cell activation in human T cells assessed as effect on CD25 expression at 0.2 uM incubated for 24 hrs by flow cytometry (reference value: 69.1%); format: functional
# T-cell line [19] = experiment: Induction of cell cycle arrest in anti-CD3/anti-CD28 antibody-stimulated human T cells assessed as accumulation at G0/G1 phase at 1 uM incubated for 72 hrs by flow cytometry (reference value: 66.6%); format: functional
# T-cell line [20] = experiment: Effect on anti-CD3/anti-CD28 antibody-induced cell activation in human T cells assessed as effect on CD25 expression at 0.2 to 5 uM incubated for 24 hrs by flow cytometry; format: functional, cell-based
# T-cell line [21] = experiment: Effect on anti-CD3/anti-CD28 antibody-induced cell activation in human T cells assessed as effect on CD69 expression at 0.2 uM incubated for 24 hrs by flow cytometry (reference value: 41.2%); format: functional
# T-cell line [22] = experiment: Induction of cell cycle arrest in anti-CD3/anti-CD28 antibody-stimulated human T cells assessed as accumulation at S phase at 1 uM incubated for 72 hrs by flow cytometry (reference value: 18.1%); format: functional
# T-cell line [23] = experiment: Cytotoxicity in human T cells assessed as reduction in cell viability at 20 to 320 uM incubated for 72 hrs by CCK8 assay; format: cell-based; how it was run: as §2
# T-cell line [24] = experiment: Induction of cell cycle arrest in anti-CD3/anti-CD28 antibody-stimulated human T cells assessed as accumulation at S phase at 0.2 uM incubated for 72 hrs by flow cytometry (reference value: 18.1%); format: functional
# T-cell line [25] = experiment: Immunosuppressive activity in human T cells assessed as reduction in alloantigen stimulation-induced cell proliferation incubated for 72 hrs by CFSE based flow cytometry; format: functional; how it was run: as §1
structure (smiles),measurement,setting,value
C=CC[C@@H]1/C=C(\C)C[C@H](C)C[C@H](OC)[C@H]2O[C@@](O)(C(=O)C(=O)N3CCCC[C@H]3C(=O)O[C@H](/C(C)=C/[C@@H]3CC[C@@H](O)[C@H](OC)C3)[C@H](C)[C@@H](O)CC1=O)[C@H](C)C[C@@H]2OC [TACROLIMUS ANHYDROUS],Activity,T-cell line [1],6.8%
same,Activity,T-cell line [2],13.1%
COC(=O)N1c2c(OC)cccc2[C@@]23[C@H]4CN5CCC[C@@](CC[C@]12C(=O)O)(CC4=O)[C@H]53,pIC50,T-cell line [3],4.56
CC(=O)O[C@H]1C(=O)[C@@]2(C)[C@H]([C@H](OC(=O)c3ccccc3)[C@]3(O)C[C@H](OC(=O)[C@H](O)[C@@H](NC(=O)c4ccccc4)c4ccccc4)C(C)=C1C3(C)C)[C@]1(OC(C)=O)CO[C@@H]1C[C@@H]2O [PACLITAXEL],Activity,T-cell line [4],16.9%
CC[C@]12CCCn3ccc(c31)-c1ccccc1NC(=O)CC2 [RHAZINILAM],Activity,PBMC,Non-Toxic
same,Activity,T-cell line [5],42.1%
same,Activity,T-cell line [6],42.4%
same,inhibition,T-cell line [7],Active
same,Activity,T-cell line [8],22.9%
same,Activity,T-cell line [9],69.3%
same,Activity,T-cell line [10],16.7%
same,Activity,T-cell line [11],inactive
same,Activity,T-cell line [12],17.6%
same,Activity,T-cell line [13],66.5%
same,inhibition,T-cell line [14],Active
same,Activity,T-cell line [15],40.3%
same,pIC50,T-cell line [3],6.00
same,Activity,T-cell line [16],41.6%
same,Activity,T-cell line [17],70.3%
same,Activity,T-cell line [18],68.8%
same,Activity,T-cell line [19],57.4%
same,Activity,T-cell line [20],inactive
same,Activity,T-cell line [21],41.1%
same,Activity,T-cell line [22],19.7%
same,Activity,T-cell line [23],Non-Toxic
same,Activity,T-cell line [24],16.8%
same,pIC50,T-cell line [25],5.96
O=C1[C@H]2CN3CCC[C@]45CC[C@@]6(Nc7ccccc7[C@@]26[C@@H]34)[C@@]1(O)C5,pIC50,T-cell line [3],4.60
C[N+]12CCC[C@]34CC[C@@]5(Nc6ccccc6[C@]5(CC1)[C@H]32)[C@H](C(=O)[O-])C4 (some centres undefined),pIC50,T-cell line [3],4.67
